Variants at the floor of the assay were thinned out.
B1: tRNA (parent)
chain: GUUCCGUUGGCGUAAUGGUAACGCGUCUCCCUCCUAAGGAGAAGACUGCGGGUUCGAGUCCCGUACGGAACG

Variants of: B1
Test: yeast fitness relative to wild type (ratio to wild type); higher = fitter; tRNA-Arg(CCU), competitive growth, 37 C, YPD
Method in brief: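 Changes in genotype frequencies gave Darwinian fitness relative to wild type. Frequencies were read by 100-nucleotide paired-end sequencing of gene amplicons before and after pooled Saccharomyces cerevisiae strains, carrying tRNA-Arg(CCU) gene variants at the native locus, were competed in YPD at 37°C for 24 hours in six replicates. A genotype was kept only with ≥ 100 starting reads, and estimates < 0.5 were set to 0.5.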

Row | Variant | yeast fitness
1 | GUUCCGUUGGCGUAAUGGUAACGCGUCUCCCUCCUGAGGAGAAGACUGCGGGUUAGAGUUCCGUACGGAACG [A36G C55A C60U] | ≤ 0.5
2 | GUUCCGUUGGCGUCAUGGUAAUGUGUCUCCCUCCUAGGGAGAAGACUGCGGGUUCGAGUCCCGUACGGAACG [A14C C22U C24U A37G] | ≤ 0.5
3 | GUUCCGCUGGCGUAAUGGUGACGCGUCUCACUCCUAAGGAGAAGACUGCGGGUUCGAGUCCCGUACGGAACG [U7C A20G C30A] | ≤ 0.5
4 | GUUCUAUUGGCGUAAUGGUAACGCGUCUCCCUCCCUAAGAGAAGAAUGCGGGUCCGAGUCCCGUACGGAACG [C5U G6A U35C A36U G38A C46A U54C] | ≤ 0.5
5 | GUUCCGUUGGUGUAAUGGUAACGCGGCUCCCUCCUAAGGAGACGACUGCGGGCUCGAGUCCCGUAUGGACCG [C11U U26G A43C U53C C66U A70C] | 0.504
6 | GUUCCGUUGGCGUAAUGGUAGCGCGUCUCCCUCCUAACGAGAAGACUGCGGGUUCGAGUCCCGUACGCAACG [A21G G38C G68C] | ≤ 0.5
7 | GUUCCGUUGGCGUAAUGGUAACGCGUCUCCCUCCUCAGGAGAAGCCUGCGGGUUGGAGUCCAGUACGAAACG [A36C A45C C55G C62A G68A] | 0.575
8 | GUUCCGUUGGCGUAAUGCUAACGCGUCUCCCUCCUACGGAGAAGACUGCGGGUUCGAGUCCCGUACGGAACG [G18C A37C] | 0.641
9 | GUUCCGUUGGCGUAAUGGUAAAGCGUCACCCUCCUAAGGUGAAGACUGCGGGUUCGAGUCACGUACGGAACG [C22A U28A A40U C61A] | ≤ 0.5
10 | GUUCCGUUGGCGUAAUGGUACCGCGUCUCCCUCCUAAGGAGAAGACUGCGGGUUCGGGUCCCGUACGGGACG [A21C A57G A69G] | ≤ 0.5
11 | GUUCCGUUGGCGUAAUGGUAACGCGUCUCCCUCCUAAGGAGAAGACUGCGGGUACGAGUCCCGUACGGAGCG [U54A A70G] | 0.702
12 | GCUCCGUUGGCGUAAAGGUAACGCGUCUCCCUCCUAAGGAGAAGACUGCGGGUUCGAGUCCCGUACGGACCG [U2C U16A A70C] | 0.676
13 | GUACCGUUAGCGUAAUGGUAACGCGUCGCCCUCCUAAGGAGAAGACUGCGGGUUCGAGUCCCGUACGGAACG [U3A G9A U28G] | ≤ 0.5
14 | GUUCCGUUGGCGUAAUGGAAAUGCGUCUCCCUCCUAAGGAGAAGACUGCGGGUUCGAGUCCCCUACGGAACG [U19A C22U G63C] | ≤ 0.5
15 | GUUCCGUUGGCGUAAUGGUAACCCGUCUCCCUCCUAAGGAGAAGACUGUGGGUUCGAGUCCAGUAAGGAACG [G23C C49U C62A C66A] | ≤ 0.5
16 | GUUCCGUUGGCGUAAUGGUAACGCGUCUCCCUCGUAAGGAGAAGACUGCGGGUUCGAGUCCCGUACGGACCG [C34G A70C] | 0.585
17 | GUUCCGUUGGCGUAAUGGUAACGCGUCUCCCUCCUAAGGAGAACACUGCGGCUUCGAGUCCCGUAGGGAACG [G44C G52C C66G] | ≤ 0.5
18 | GUUCGGUUGGCGUCAUGACAACGCGUCUCCCUCCUAAGGAGAGGCUUGCGGGUUCGAGUCCCGUACGGAACG [C5G A14C G18A U19C A43G A45C C46U] | ≤ 0.5
19 | GUUCCGUUGGCGUAGUGGUAACGCGUCUGCCUCGUAAGGAGAAGACUGCGGGUUCGAGUCCCGCACGGAACG [A15G C29G C34G U64C] | ≤ 0.5

Row | Variant | yeast fitness
20 | GCUCCGUUGGCGUGAUGGUAACGCGUCUCCCUCCUAAGGAGCAGACUGCGGGUUCGAGUCCCGUACGGAACG [U2C A14G A42C] | 0.575
21 | GUUCCGUUGGCGUAAUGGUAACGCGUCUCCCUCCUAAGGAGACGACUGCGGGUUCGAGUCCCGUACGAAACG [A43C G68A] | 0.922
22 | GUUCCGUUGGCAUAAUCGUAACGCCUCUGCCUCCUUAGAAGAAGAUUGCGGGUUUGAGUCCCGUACGGAACG [G12A G17C G25C C29G A36U G39A C46U C55U] | ≤ 0.5
23 | GAUCCGUUGGCGUAAUGGUAACGCGUCUCCGUCCUAAGGAGAAGACUGCGGGUUCGAGUCCCGUUCCGAACG [U2A C31G A65U G67C] | ≤ 0.5
24 | GUUCCGUUGGCGUAAUGGUAACGCGUCUCCCUCCUAGGGUGAAGACUGCGGGUUCGACUCCCGUACGGAACG [A37G A40U G58C] | 0.729
25 | GUUCCAUUGGCGUAAUGGUAACGCGUCUCCCUCCUAAGGAGAAGACUGCGGGUUCGCGUCCCAUCCGGACCG [G6A A57C G63A A65C A70C] | ≤ 0.5
26 | GUUCCGUUGGCGUAAUGGUAACGCGUCUCCCUCAUAGGGAAAAGACUGCGGGUUCGAGUCCCGUACGGAACG [C34A A37G G41A] | ≤ 0.5
27 | GUUCCGUUGGCGUAAUGGUAAAGCAUCUCCGUCCUAAGGAGAAGACUCCGGGUUCGAGUCCCGUACGGAACG [C22A G25A C31G G48C] | ≤ 0.5
28 | GAUCCGUUGGCGUAAUGGUAAGGCCUCUCCCUCCUAAGGAGAAGACUGCGGGUUCGAGUCUCGUACGGAACG [U2A C22G G25C C61U] | ≤ 0.5
29 | GUUCCGUUGGCGUACUGGUAACGCGUCUCCUUCCUAAGGAGAAGACUGCGGGUUGGAGUCCCGUACGGAACG [A15C C31U C55G] | ≤ 0.5
30 | GUUCCGUUGGCGUAAUGGUAACGCGUCUCCCUGCUAAGGAGAAGAAUGCGGGUUCGAGUCCCGUACGGAACG [C33G C46A] | 0.71
31 | GUUCCGUUGGCGUAAUGGUAACGCGUCUCUCUCCUAAGGAGCAGACUGCGGGUUCGAGUCCCGUACGGAACG [C30U A42C] | 0.755
32 | GUUGCGUUGACGUAAUGGUAACGCGUCUCCCUCCUAAGGAGAAGACUGCGGGUUCGAGUCCCGUACGGUACG [C4G G10A A69U] | 0.625
33 | GUUCCGUUCGCGUAAUGGUAACGCGUCUCGCUCCUAAGGAGAAGACUGCGGGUUCGAGUCCCGUACGCAACG [G9C C30G G68C] | ≤ 0.5
34 | GUUCCAUUGGCGUAAUGGUAACGCGUCUCCCUCCUAAGGAGAAAAAUGCGGGUUCGAGUCCCGUACGGAACG [G6A G44A C46A] | ≤ 0.5
35 | GUUCCGUUGGAGUAAUGGUAACGCGUCUCCCUCCUAAGGAGGAGACUGCGGGGUCGAGUCCCGUACGGAACG [C11A A42G U53G] | ≤ 0.5
36 | GUUCCGUUGGAGUAAUUGUGACGCGUCUCCAUCCUAAGGAGAAGACUGCGGGUUCGAGUCCCGUACGGAACG [C11A G17U A20G C31A] | ≤ 0.5
37 | GUUCUGUUGGCGUAAUGGUAACGCGUCUCCCUCCUGAGGAGAAGUCUGCGGGUUCGAGUCCCGUACGGAACG [C5U A36G A45U] | 1.01

— the RNAGym collection of RNA variant scans (doi:10.1126/science.aae0568)
